# From ChEMBL document CHEMBL1641443, “Design, synthesis and biological evaluation of small molecule inhibitors of CD4-gp120 binding based on virtual screening” (Bioorg Med Chem, 2011)
# Assays:
# [1] = tested on: Human immunodeficiency virus 1; assay: Antiviral activity against recombinant HIV1 YU2 in Cf2Th-CCR5 cells assessed as viral infectivity by luciferase assasy relative to JRC-II-191; format: functional, isolate YU2
# [2] = biological target: Envelope glycoprotein gp160 (Human immunodeficiency virus type 1 group M subtype B (isolate YU-2)(HIV-1), UniProt P35961); assay: Binding affinity to HIV1 YU2 gp120 by isothermal titration calorimetry assay; set-up: species or system Human immunodeficiency virus type 1 (isolate YU2)
# Method in brief: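 ITC at 25 °C. Cell held gp120 at about 2 μM in PBS pH 7.4 with 2% DMSO. Heat per injection taken from the integrated signal. Kd from a single run unless noted otherwise.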
smiles,measurement,setting,value
Nc1ccc(C(=O)CC(=O)Nc2ccc(Cl)cc2)cc1,fold change (FC),[1],0
CC1(C)CC(NC(=O)C(=O)Nc2ccc(Cl)c(F)c2)CC(C)(C)N1,fold change (FC),[1],1
CC1(C)CC(NC(=O)CC(=O)Nc2ccc(Br)cc2)CC(C)(C)N1,fold change (FC),[1],0
CC1(C)CC(NC(=O)CCC(=O)Nc2ccc(Br)cc2)CC(C)(C)N1,fold change (FC),[1],0
CN(C(=O)C(=O)NC1CC(C)(C)NC(C)(C)C1)c1ccc(Cl)cc1,fold change (FC),[1],0
CN(C(=O)C(=O)Nc1ccc(Cl)c(F)c1)C1CC(C)(C)NC(C)(C)C1,fold change (FC),[1],0
CC1(C)CC(NCC(=O)Nc2ccc(Cl)c(F)c2)CC(C)(C)N1,fold change (FC),[1],0
CC(C)(C)OC(=O)N1CCC(NC(=O)C(=O)Nc2ccc(Cl)c(F)c2)CC1,fold change (FC),[1],0
O=C(Nc1ccc(Cl)c(F)c1)C(=O)NC1CCN(C(=O)c2ccccc2)CC1,fold change (FC),[1],0
CCN1CCC(CNC(=O)C(=O)Nc2ccc(Cl)c(F)c2)CC1,fold change (FC),[1],0.2
CC1(C)CC(NC(=O)C(=O)Nc2ccc(Cl)c(F)c2)CC(C)(C)C1,Kd,[2],Not Active
same,fold change (FC),[1],0.1
CC1(C)C2CCC1(C)C(NC(=O)C(=O)Nc1ccc(Cl)c(F)c1)C2 (stereo not drawn),Kd,[2],Not Active
same,fold change (FC),[1],0
CC1(C)CC(NC(=O)C(=O)Nc2ccc(Cl)c(F)c2)CC(C)(C)[N+]1(C)[O-] (stereo not drawn),fold change (FC),[1],0.23
CN1CCCC(ONC(=O)C(=O)Nc2ccc(Cl)c(F)c2)C1 (stereo not drawn),fold change (FC),[1],0
CC1CCCCN1C(C)CNC(=O)C(=O)Nc1ccc(Cl)c(F)c1 (stereo not drawn),fold change (FC),[1],0
CC1CN(CCNC(=O)C(=O)Nc2ccc(Cl)c(F)c2)CC(C)O1 (stereo not drawn),fold change (FC),[1],0
CC(C)(CNC(=O)C(=O)Nc1ccc(Cl)c(F)c1)N1CCOCC1,fold change (FC),[1],0
CN1CCC(CNC(=O)C(=O)Nc2ccc(Cl)c(F)c2)(N(C)C)CC1,fold change (FC),[1],0.1
CCn1ncnc1C(C)NC(=O)C(=O)Nc1ccc(Cl)c(F)c1 (stereo not drawn),fold change (FC),[1],0
CCc1n[nH]c(NC(=O)C(=O)Nc2ccc(Cl)c(F)c2)c1CC,fold change (FC),[1],0
O=C(NCc1n[nH]c2c1CCCCC2)C(=O)Nc1ccc(Cl)c(F)c1,fold change (FC),[1],0.1
O=C(Nc1ccc(Cl)c(F)c1)C(=O)Nc1cnn2c1NCCC2,fold change (FC),[1],0
O=C(Nc1ccc(Cl)c(F)c1)C(=O)NC1CCc2[nH]ncc2C1 (stereo not drawn),Kd,[2],Not Active
same,fold change (FC),[1],0
O=C(Nc1ccc(Cl)c(F)c1)C(=O)Nc1cccc2[nH]ncc12,fold change (FC),[1],0
Cn1ccnc1C(O)(CCNC(=O)C(=O)Nc1ccc(Cl)c(F)c1)C(F)(F)F (stereo not drawn),fold change (FC),[1],0
CC(NC(=O)C(=O)Nc1ccc(Cl)c(F)c1)c1ccc2c(c1)NC(=O)CO2 (stereo not drawn),fold change (FC),[1],0
CCN1CCCC1CNC(=O)C(=O)Nc1ccc(Cl)cc1 (stereo not drawn),fold change (FC),[1],0
CCN1CCCC1CNC(=O)C(=O)Nc1ccc(Cl)c(F)c1 (stereo not drawn),Kd,[2]; read-out: Kd,2100 nM
same,fold change (FC),[1],0
O=C(Nc1ccc(Cl)c(F)c1)C(=O)N[C@H]1CCN(Cc2ccccc2)C1,fold change (FC),[1],0
O=C(Nc1ccc(Cl)c(F)c1)C(=O)N[C@@H]1CCN(Cc2ccccc2)C1,Kd,[2],Not Active
same,fold change (FC),[1],0
O=C(NCC1CCN(C2CC2)C1)C(=O)Nc1ccc(Cl)c(F)c1 (stereo not drawn),fold change (FC),[1],0.3
O=C(Nc1ccc(Cl)c(F)c1)C(=O)NC1CCN(C2CCCCC2)C1 (stereo not drawn),fold change (FC),[1],0.48
O=C(NCC1CCN(CCN2CCOCC2)C1)C(=O)Nc1ccc(Cl)c(F)c1 (stereo not drawn),fold change (FC),[1],0.1
O=C(Nc1ccc(Cl)c(F)c1)C(=O)NC1CCNC2(CCC2)C1 (stereo not drawn),Kd,[2]; read-out: Kd,600 nM
same,fold change (FC),[1],2.6
C[C@@H]1CCC[C@H](C)N1CCNC(=O)C(=O)Nc1ccc(Cl)c(F)c1,Kd,[2]; read-out: Kd,1600 nM
same,fold change (FC),[1],0.2
O=C(NCC1CCCN(CCO)C1)C(=O)Nc1ccc(Cl)c(F)c1 (stereo not drawn),Kd,[2]; read-out: Kd,3200 nM
same,fold change (FC),[1],0
O=C(NC[C@@H]1CCCN2CCCC[C@H]12)C(=O)Nc1ccc(Cl)c(F)c1,fold change (FC),[1],0
CC(C)(C)c1cc(CNC(=O)C(=O)Nc2ccc(Cl)c(F)c2)n[nH]1,fold change (FC),[1],0.1
CC1(C)O[C@@H](CN)[C@H](CNC(=O)C(=O)Nc2ccc(Cl)c(F)c2)O1,Kd,[2]; read-out: Kd,2600 nM
same,fold change (FC),[1],1.5
CC1(C)CC(NC(=O)C(=O)Nc2ccc(Cl)cc2F)CC(C)(C)N1,fold change (FC),[1],0
CC1(C)CC(NC(=O)C(=O)Nc2ccc(Cl)cc2Cl)CC(C)(C)N1,fold change (FC),[1],0
Cc1cc(Cl)ccc1NC(=O)C(=O)NC1CC(C)(C)NC(C)(C)C1,fold change (FC),[1],0
CC1(C)CC(NC(=O)C(=O)Nc2ccc(Cl)cc2C(F)(F)F)CC(C)(C)N1,fold change (FC),[1],0
COc1cc(Cl)ccc1NC(=O)C(=O)NC1CC(C)(C)NC(C)(C)C1,fold change (FC),[1],0
CCOc1cc(Cl)ccc1NC(=O)C(=O)NC1CC(C)(C)NC(C)(C)C1,fold change (FC),[1],0
CC1(C)CC(NC(=O)C(=O)Nc2ccc(Cl)cc2OCc2ccccc2)CC(C)(C)N1,fold change (FC),[1],0
CC1(C)Cc2c(sc(NC(=O)C(=O)Nc3ccc(Cl)c(F)c3)c2C#N)C(C)(C)N1,fold change (FC),[1],0
Nc1ncc(CNC(=O)C(=O)Nc2ccc(Cl)c(F)c2)cn1,fold change (FC),[1],0
CNS(=O)(=O)Cc1ccc(CNC(=O)C(=O)Nc2ccc(Cl)c(F)c2)cc1,fold change (FC),[1],0
CC(NC(=O)C(=O)Nc1ccc(Cl)c(F)c1)c1ccc(S(N)(=O)=O)cc1 (stereo not drawn),fold change (FC),[1],0
CCN(CC)C(CNC(=O)C(=O)Nc1ccc(Cl)c(F)c1)CC(C)C (stereo not drawn),fold change (FC),[1],0
CN(C)C(CNC(=O)C(=O)Nc1ccc(Cl)c(F)c1)c1ccco1 (stereo not drawn),fold change (FC),[1],0
CN(C)C(CNC(=O)C(=O)Nc1ccc(Cl)c(F)c1)N1CCCC1 (stereo not drawn),fold change (FC),[1],0
O=C(NCC(c1ccco1)N1CCCC1)C(=O)Nc1ccc(Cl)c(F)c1 (stereo not drawn),fold change (FC),[1],0
O=C(NCC(c1ccc(Cl)cc1)N1CCCC1)C(=O)Nc1ccc(Cl)c(F)c1 (stereo not drawn),fold change (FC),[1],0.4
CN1CCN(C(CNC(=O)C(=O)Nc2ccc(Cl)c(F)c2)c2cccs2)CC1 (stereo not drawn),fold change (FC),[1],0
CN1CCN(C(CNC(=O)C(=O)Nc2ccc(Cl)c(F)c2)c2ccccc2Cl)CC1 (stereo not drawn),fold change (FC),[1],0.11
CC(NC(=O)C(=O)Nc1ccc(Cl)c(F)c1)C(c1ccccc1Cl)N1CCOCC1 (stereo not drawn),fold change (FC),[1],0
O=C(NCc1ccccc1CN1CCOCC1)C(=O)Nc1ccc(Cl)c(F)c1,fold change (FC),[1],0.5
COc1cc(NC(=O)C(=O)NC2CC(C)(C)NC(C)(C)C2)ccc1Cl,fold change (FC),[1],0
CC(C)Oc1cc(NC(=O)C(=O)NC2CC(C)(C)NC(C)(C)C2)ccc1Cl,fold change (FC),[1],0
CC1(C)CC(NC(=O)C(=O)Nc2ccc(Cl)c(OCc3ccccc3)c2)CC(C)(C)N1,fold change (FC),[1],0
CC1(C)CC(NC(=O)C(=O)Nc2cccc(OCc3ccccc3)c2)CC(C)(C)N1,fold change (FC),[1],0
CC(C)COc1cc(Cl)ccc1NC(=O)C(=O)NC1CC(C)(C)NC(C)(C)C1,fold change (FC),[1],0
CC1(C)CC(NC(=O)C(=O)Nc2ccc(N=[N+]=[N-])cc2)CC(C)(C)N1,fold change (FC),[1],0
CC(C)c1ccccc1NC(=O)C(=O)NC1CC(C)(C)NC(C)(C)C1,fold change (FC),[1],0
CC(C)c1cccc(NC(=O)C(=O)NC2CC(C)(C)NC(C)(C)C2)c1,fold change (FC),[1],0
CC1(C)CC(NC(=O)C(=O)Nc2c[nH]c3ncccc23)CC(C)(C)N1,fold change (FC),[1],0
CC1(C)CC(NC(=O)C(=O)Nc2ccc3ccccc3c2)CC(C)(C)N1,fold change (FC),[1],0
CC1(C)CC(NC(=O)C(=O)Nc2ccc(-n3cc(CCc4ccccc4)nn3)cc2)CC(C)(C)N1,fold change (FC),[1],0
CC1(C)CC(NC(=O)C(=O)Nc2ccc(-n3cc(-c4ccccc4)nn3)cc2)CC(C)(C)N1,fold change (FC),[1],0
CC1(C)CC(NC(=O)C(=O)Nc2ccc(-n3cc(CCCCCO)nn3)cc2)CC(C)(C)N1,fold change (FC),[1],0
O=C(COc1ccc(Cl)cc1)Nc1cc(=O)[nH]c(=O)[nH]1,fold change (FC),[1],0
Cc1cc(SCC(=O)Nc2ccc(Cl)cc2)nc(=O)[nH]1,fold change (FC),[1],0
O=C(Nc1ccc(Cl)cc1)c1cc2c([nH]c1=O)CCCC2,fold change (FC),[1],0
O=C(Nc1ccc(Cl)cc1)Nc1ncnc2[nH]cnc12,fold change (FC),[1],0
O=C(Nc1cc[nH]c(=O)n1)c1sc2cc(Cl)ccc2c1Cl,fold change (FC),[1],0
O=C(Nc1ccc2c(c1)C(=O)NC2=O)c1ccc(Cl)c(Cl)c1,fold change (FC),[1],0
C[C@@H](Sc1nc(=O)cc(N)[nH]1)C(=O)Nc1ccc(Cl)cc1,fold change (FC),[1],0
O=C(COc1ccc(Cl)cc1)Nc1ccc2[nH]c(=O)[nH]c2c1,fold change (FC),[1],0
O=C(CSc1nc(=O)[nH]c2c1CCCC2)Nc1ccc(Cl)cc1,fold change (FC),[1],0
CN1CCC(NC(=O)Nc2ccc(Cl)cc2Cl)CC1,fold change (FC),[1],0
CN1CCCN(C(=O)COc2ccc(Cl)cc2)CC1,fold change (FC),[1],0
CC1(C)CC(NC(=O)C(=O)Nc2ccc(Cl)cc2)CC(C)(C)N1,fold change (FC),[1],1
